In brackets after ≈: the same amount, converted by molar mass. Activity calls are given as the source filed them. The rule behind the calls is not given here.
How the values were obtained:
HepG2 = assay: Cytotoxicity against human HepG2 cells assessed as cell growth inhibition incubated for 72 hrs by MTT assay; assay type: functional, cell-based; conditions: HepG2, 72 h
Method in brief: (§1)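 Cells grown in RPMI-1640 with 10% FBS and seeded at 5×10^3 per well. After 24 h, serial concentrations given for 72 h at 37°C, 5% CO2. Then 5 mg/mL MTT stock added for 3 h, formazan dissolved in DMSO, A570 read. IC50 calculated from the curves.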

NFS-60 = assay: Cytotoxicity against mouse NFS60 cells assessed as cell growth inhibition incubated for 72 hrs by MTT assay; assay type: functional, cell-based; conditions: NFS-60, 72 h; method in brief: as §1
MCF7 = assay: Cytotoxicity against human MCF7 cells assessed as cell growth inhibition incubated for 72 hrs by MTT assay; assay type: functional, cell-based; conditions: MCF7, 72 h; method in brief: as §1
Candida albicans [1] = assay: Antimicrobial activity against Candida albicans ATCC 90028 incubated for 24 hrs by microdilution assay; assay type: functional
Method in brief: (§2)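 Two-fold serial dilutions of test solutions made in Mueller Hinton broth and inoculated. Incubated at 37°C for 24 h. MIC taken as the lowest concentration with no growth. Ciprofloxacin is the antibacterial reference, fluconazole the antifungal one, and DMSO the blank.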

[2] = Selectivity index, ratio of IC50 for human WI38 cells to IC50 for human HepG2 cells; assay type: toxicity; conditions: WI38 cells versus HepG2 cells, read-out: Ratio IC50
Method in brief: (§3)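 SI calculated as IC50 on normal Wi-38 fibroblasts divided by IC50 on the cancer cell line. Both came from 72 h MTT assays.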

Staphylococcus aureus [3] = assay: Antimicrobial activity against Staphylococcus aureus ATCC 25923 incubated for 24 hrs by microdilution assay; assay type: functional; method in brief: as §2
WI-38 = assay: Cytotoxicity against human WI38 cells assessed as cell growth inhibition incubated for 72 hrs by MTT assay; assay type: cell-based; conditions: for IC50: Homo sapiens, WI-38, 72 h; for EC100: human, wi-38, 72 h
Method in brief: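 Wi-38 fibroblasts grown in DMEM with 10% FBS and seeded at 5×10^3 per well. Attachment 24 h, then serial concentrations for 72 h at 37°C, 5% CO2. MTT stock (5 mg/mL) added for 3 h at 37°C, DMSO solubilization, absorbance at 570 nm. IC50 estimated.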

[4] = Selectivity index, ratio of IC50 for human WI38 cells to IC50 for mouse NFS60 cells; method in brief: as §3
Escherichia coli [5] = assay: Antimicrobial activity against Escherichia coli ATCC 25922 incubated for 24 hrs by microdilution assay; assay type: functional; method in brief: as §2
Enterococcus faecalis = assay: Antimicrobial activity against Enterococcus faecalis ATCC 29212 incubated for 24 hrs by agar well diffusion assay; assay type: functional
Method in brief: (§4)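 Nutrient agar spread with 100 µL inoculum: bacteria at 1×10^8 CFU/mL, fungi at 1×10^6 CFU/mL. 10 mm wells loaded with 100 µL of compound in DMSO (final 1 mg/mL). Bacteria incubated 24 h at 37 °C, fungi 48 h at 28 °C. Inhibition zones measured in mm. Ciprofloxacin and fluconazole standards at 1 mg/mL, DMSO negative control.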

Pseudomonas aeruginosa = assay: Antimicrobial activity against Pseudomonas aeruginosa ATCC 27853 incubated for 24 hrs by agar well diffusion assay; assay type: functional; method in brief: as §4
Staphylococcus aureus [6] = assay: Antimicrobial activity against Staphylococcus aureus ATCC 25923 incubated for 24 hrs by agar well diffusion assay; assay type: functional; method in brief: as §4
[7] = Selectivity index, ratio of IC50 for human WI38 cells to IC50 for human MCF7 cells; assay type: toxicity; conditions: WI38 cells versus MCF7 cells, read-out: Ratio IC50; method in brief: as §3
Candida albicans [8] = assay: Antimicrobial activity against Candida albicans ATCC 90028 incubated for 48 hrs by agar well diffusion assay; assay type: functional; method in brief: as §4
Escherichia coli [9] = assay: Antimicrobial activity against Escherichia coli ATCC 25922 incubated for 24 hrs by agar well diffusion assay; assay type: functional; method in brief: as §4

SMILES | IC50 (HepG2) | IC50 (NFS-60) | IC50 (MCF7) | MIC (Candida albicans [1]) | selectivity ratio [2] | MIC (Staphylococcus aureus [3]) | IC50 (WI-38) | EC100 (WI-38) | Ratio IC50 [4] | MIC (Escherichia coli [5]; ATCC 25922, 24 h) | diameter of the inhibition zone (DIZ) (Enterococcus faecalis) | diameter of the inhibition zone (DIZ) (Pseudomonas aeruginosa) | diameter of the inhibition zone (DIZ) (Staphylococcus aureus [6]) | selectivity ratio [7] | diameter of the inhibition zone (DIZ) (Candida albicans [8]) | diameter of the inhibition zone (DIZ) (Escherichia coli [9]) | MIC (Candida albicans [1]; ATCC 90028, 24 h) | MIC (Escherichia coli [5]) | MIC (Staphylococcus aureus [3]; ATCC 25923, 24 h)
COC1(Nc2ccc([N+](=O)[O-])cc2)C(=O)c2ccccc2C1=O | 36 nM | 32.8 nM | 25.4 nM | inactive | 1.49 | inactive | 53.7 nM | 0.043 µM | 1.637 | 3280 µM (≈ 1020 µg/mL) | inactive | 14 mm | inactive | 2.11 | inactive | 14 mm | – | – | –
CC(=O)Oc1ccccc1C(=O)OC1(C(=O)Nc2ccc([N+](=O)[O-])cc2)CCCCC1 | 17.7 nM | 11.3 nM | 16.9 nM | inactive | 2.73 | inactive | 48.4 nM | 0.0355 µM | 4.283 | 2400 µM (≈ 1020 µg/mL) | inactive | 16 mm | inactive | 2.86 | inactive | 16 mm | – | – | –
O=C(Nc1ccc([N+](=O)[O-])cc1)C1(O)CCCCC1 | 648 nM | 716 nM | 664 nM | – | 1.88 | inactive | 1220 nM | 0.53 µM | 1.705 | – | inactive | inactive | inactive | 1.84 | 15 mm | 12 mm | 1040 µM (≈ 275 µg/mL) | inactive | –
O=COC1(C(=O)Nc2ccc([N+](=O)[O-])cc2)CCCCC1 | 34.1 nM | 33.8 nM | 35.4 nM | inactive | 1.36 | inactive | 46.3 nM | 0.0271 µM | 1.369 | 3500 µM (≈ 1020 µg/mL) | 12 mm | 18 mm | inactive | 1.31 | inactive | 15 mm | – | – | –
O=C(O)c1cn(C2CC2)c2cc(N3CCNCC3)c(F)cc2c1=O [CIPROFLOXACIN] | – | – | – | – | – | – | – | – | – | 3 µM (≈ 0.994 µg/mL) | 24 mm | 40 mm | 26 mm | – | – | 43 mm | – | – | 6 µM (≈ 1.99 µg/mL)
O=C(OC1(C(=O)Nc2ccc([N+](=O)[O-])cc2)CCCCC1)c1ccccc1[N+](=O)[O-] | 44 nM | 18.8 nM | 14.7 nM | inactive | 0.786 | inactive | 34.6 nM | 0.0067 µM | 1.84 | 2480 µM (≈ 1020 µg/mL) | inactive | 14 mm | inactive | 2.35 | inactive | 12 mm | – | – | –
COc1ccc(C(=O)OC2(C(=O)Nc3ccc([N+](=O)[O-])cc3)CCCCC2)cc1 | 57.1 nM | 38.8 nM | 41.2 nM | inactive | 0.7 | inactive | 40 nM | 0.0178 µM | 1.031 | 2570 µM (≈ 1020 µg/mL) | inactive | 12 mm | inactive | 0.97 | inactive | 12 mm | – | – | –
OC(Cn1cncn1)(Cn1cncn1)c1ccc(F)cc1F [FLUCONAZOLE] | – | – | – | – | – | – | – | – | – | – | – | – | – | – | 29 mm | – | 1 µM (≈ 0.306 µg/mL) | – | –

Reference: ChEMBL document CHEMBL4390662, “Design, synthesis and biological evaluation of novel α-acyloxy carboxamides via Passerini reaction as caspase 3/7 activators” (Eur J Med Chem, 2019)
